pIC50, pKi: −log10 of the molar value.
Assays:
[1] = target: Monoamine transporters; serotonin & dopamine (Rattus norvegicus) (UniProt P31652+P23977); assay: Relative affinity for dopamine and Serotonin transporters; format: protein assay
Procedure, shortened: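 Ratio of DAT IC50 ([125I]RTI-55, rat striatum) to SERT Ki ([3H]paroxetine, rat frontal cortex), each from displacement curves of 7-10 concentrations. Triplicate runs, at least three experiments.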

[2] = target: Sodium-dependent serotonin transporter (Rattus norvegicus, UniProt P31652); assay: Displacement of [3H]paroxetine from Serotonin transporter of rat frontal cortex membrane; format: tissue-based
Procedure, shortened: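 Rat frontal cortex membranes (50 mg original wet weight) with 0.4 nM [3H]paroxetine. Nonspecific binding defined with 10 μM fluoxetine. Displacement curves used 7-10 unlabeled-analog concentrations. Ki came from the Cheng-Prusoff equation. Mean ± SEM of at least three experiments, each in triplicate.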

[3] = target: Sodium-dependent dopamine transporter (Rattus norvegicus, UniProt P23977); assay: Displacement of [125I]RTI-55 from dopamine transporter of rat brain membranes; format: cell membranes, Membrane
Procedure, shortened: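 Rat striatal membranes (0.5 mg original wet weight) with 10 pM [125I]RTI-55. Nonspecific binding defined with a 1 μM tropane analog. Displacement curves used 7-10 unlabeled-analog concentrations. IC50 was reported because binding is multiphasic. Mean ± SEM of at least three experiments, each in triplicate.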

[4] = target: Norepinephrine transporter (Rattus norvegicus, UniProt Q9WTR4); assay: Displacement of [3H]-nisoxatine from Norepinephrine transporter of rat forebrain membrane; format: tissue-based, Brain
Norepinephrine transporter, sequence (Q9WTR4 whole entry): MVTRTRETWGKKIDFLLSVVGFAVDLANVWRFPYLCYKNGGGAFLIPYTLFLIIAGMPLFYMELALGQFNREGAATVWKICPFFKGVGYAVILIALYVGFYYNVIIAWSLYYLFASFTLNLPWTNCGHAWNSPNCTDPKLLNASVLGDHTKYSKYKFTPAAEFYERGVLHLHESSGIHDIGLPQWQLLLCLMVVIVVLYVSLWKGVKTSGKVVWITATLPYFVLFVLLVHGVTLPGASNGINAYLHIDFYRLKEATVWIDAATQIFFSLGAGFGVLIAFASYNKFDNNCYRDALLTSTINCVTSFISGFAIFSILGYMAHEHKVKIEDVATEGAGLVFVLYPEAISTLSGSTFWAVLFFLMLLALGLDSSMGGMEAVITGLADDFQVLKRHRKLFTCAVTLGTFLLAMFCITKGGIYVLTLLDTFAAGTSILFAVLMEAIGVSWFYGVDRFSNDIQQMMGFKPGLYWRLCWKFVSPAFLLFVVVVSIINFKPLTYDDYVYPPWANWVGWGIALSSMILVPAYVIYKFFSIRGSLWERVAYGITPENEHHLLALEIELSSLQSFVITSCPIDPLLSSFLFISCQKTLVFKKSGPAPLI

Sodium-dependent dopamine transporter, sequence (P23977 whole entry): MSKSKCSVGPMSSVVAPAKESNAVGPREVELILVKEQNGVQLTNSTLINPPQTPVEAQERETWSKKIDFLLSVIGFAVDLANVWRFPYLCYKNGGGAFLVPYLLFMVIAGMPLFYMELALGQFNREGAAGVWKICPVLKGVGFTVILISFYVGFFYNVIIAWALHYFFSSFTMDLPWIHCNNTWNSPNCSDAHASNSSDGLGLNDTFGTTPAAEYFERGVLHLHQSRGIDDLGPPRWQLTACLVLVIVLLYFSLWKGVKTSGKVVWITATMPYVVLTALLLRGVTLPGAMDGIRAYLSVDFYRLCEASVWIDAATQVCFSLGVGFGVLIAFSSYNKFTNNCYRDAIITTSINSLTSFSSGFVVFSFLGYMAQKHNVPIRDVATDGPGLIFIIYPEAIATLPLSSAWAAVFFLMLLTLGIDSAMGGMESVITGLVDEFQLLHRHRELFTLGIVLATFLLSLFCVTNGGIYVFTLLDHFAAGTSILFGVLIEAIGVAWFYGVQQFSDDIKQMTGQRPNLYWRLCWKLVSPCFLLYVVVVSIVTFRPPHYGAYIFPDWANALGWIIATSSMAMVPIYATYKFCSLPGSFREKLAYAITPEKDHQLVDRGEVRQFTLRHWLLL
Monoamine transporters; serotonin & dopamine (Rattus norvegicus), sequence (P23977 whole entry, looked up): as the sequence (P23977 whole entry) above
Monoamine transporters; serotonin & dopamine (Rattus norvegicus), sequence (P31652 whole entry, looked up): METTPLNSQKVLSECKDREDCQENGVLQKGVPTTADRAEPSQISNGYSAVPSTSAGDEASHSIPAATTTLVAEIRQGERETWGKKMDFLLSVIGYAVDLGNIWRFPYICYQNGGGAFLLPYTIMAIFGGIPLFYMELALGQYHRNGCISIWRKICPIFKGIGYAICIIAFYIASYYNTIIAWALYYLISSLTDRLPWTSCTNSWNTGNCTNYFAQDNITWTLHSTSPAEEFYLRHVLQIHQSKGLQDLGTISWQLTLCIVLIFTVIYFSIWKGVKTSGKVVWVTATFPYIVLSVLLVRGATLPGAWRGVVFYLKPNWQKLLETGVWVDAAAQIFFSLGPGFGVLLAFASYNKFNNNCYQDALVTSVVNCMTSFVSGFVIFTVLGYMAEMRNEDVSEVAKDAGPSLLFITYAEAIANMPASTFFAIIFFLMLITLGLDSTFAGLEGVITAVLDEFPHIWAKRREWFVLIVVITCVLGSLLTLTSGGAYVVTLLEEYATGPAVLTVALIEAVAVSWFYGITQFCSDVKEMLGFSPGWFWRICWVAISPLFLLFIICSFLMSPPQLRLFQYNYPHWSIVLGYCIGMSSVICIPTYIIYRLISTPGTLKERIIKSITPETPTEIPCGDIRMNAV
Sodium-dependent serotonin transporter, sequence (P31652 whole entry): as the sequence (P31652 whole entry, looked up) above

Structure (SMILES) | Ratio [1] | pKi [2] | pIC50 [3] | pKi [4]
CCC(=O)C1C(c2ccc(C3CCCCC3)cc2)CC2CCC1N2C (configuration not stated) | 3.3 | 7.01 | 6.49 | < 5.00
CCC(=O)C1C2CCC(CC1c1ccc(C(CC)CC)cc1)N2 (configuration not stated) | 1.27 | 6.82 | 6.72 | 5.29
CCC(=O)C1C2CCC(CC1c1ccc(C(C)C)cc1)N2 (configuration not stated) | 72 | 8.28 | 6.27 | 6.82
C=Cc1ccc(C2CC3CCC(N3)C2C(=O)CC)cc1 (configuration not stated) | 4.7 | 9.49 | 8.82 | 7.96
CCC(=O)C1C(c2ccc(C)cc2)CC2CCC1N2C (configuration not stated) | 0.063 |  |  | 6.80
C=C(C)c1ccc(C2CC3CCC(N3)C2C(=O)CC)cc1 (configuration not stated) | 150 | 9.96 | 7.80 | 7.03
CCC(=O)C1C(c2ccc3ccccc3c2)CC2CCC1N2C (configuration not stated) | 0.31 |  |  | 8.54
C=C(C)c1ccc(C2CC3CCC(C2C(=O)CC)N3C)cc1 (configuration not stated) | 8.8 | 9.09 | 8.14 | 6.10
C=Cc1ccc(C2CC3CCC(C2C(=O)CC)N3C)cc1 (configuration not stated) | 0.28 | 8.49 | 9.05 | 7.11
CCC(=O)C1C(c2ccc(C(CC)CC)cc2)CC2CCC1N2C (configuration not stated) | 0.5 | 6.27 | 6.57 | < 5.00
CCC(=O)C1C2CCC(CC1c1ccc3ccccc3c1)N2 (configuration not stated) |  | 9.66 | 7.44 | 6.36
CCC(=O)C1C2CCC(CC1c1ccc(C3CCCCC3)cc1)N2 (configuration not stated) | 5.8 | 7.07 | 6.31 | 5.37
CCC(=O)C1C2CCC(CC1c1ccc(C)cc1)N2 (configuration not stated) | 0.25 | 7.72 | 8.33 | 8.26

From ChEMBL document CHEMBL1129355, “Synthesis of 3 beta-aryl-8-azabicyclo[3.2.1]octanes with high binding affinities and selectivities for the serotonin transporter site” (J Med Chem, 1996)
